Bioassay records deposited in PubChem by Johns Hopkins Ion Channel Center.
Most compounds without a hit are left out; they make up all but 3.5% or so of the library.
MrgX1 antagonist: antagonists of human MrgX1 receptor. AID 588676. 310,000 tested, 1.3% active. B-score at 10 µM. MRGX1-HEK293 calcium flux, Fluo-4, BAM8-22 antagonism; hits give low values;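 active = calcium-response B-score plate-corrected more than 3 library SD below zero, starting fluorescence within 5 deviations, no agonist response on first addition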;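 note: peak minus trough fluorescence over baseline after final BAM8-22 challenge near maximal dose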
Target sequence (Q96LB2 whole entry, looked up): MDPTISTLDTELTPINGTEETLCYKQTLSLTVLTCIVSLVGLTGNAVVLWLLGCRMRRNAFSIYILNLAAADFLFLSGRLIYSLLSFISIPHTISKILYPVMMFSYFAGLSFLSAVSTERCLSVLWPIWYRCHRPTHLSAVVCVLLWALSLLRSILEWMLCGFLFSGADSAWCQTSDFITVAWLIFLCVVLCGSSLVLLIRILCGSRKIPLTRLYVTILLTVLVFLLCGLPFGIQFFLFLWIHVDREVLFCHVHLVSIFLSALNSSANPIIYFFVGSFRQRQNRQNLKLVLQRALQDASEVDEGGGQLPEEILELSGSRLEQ
RGS4 inh: inhibitors of human RGS4. P49798. HEK293 M3R/RGS4 inducible, Fluo-4 calcium flux; hits give high values; triggered by carbachol at its EC20. B-score at 10 µM. 310,000 tested, 0.45% active;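 active = B-score, a plate-corrected calcium signal, over three deviations above library mean, with baseline fluorescence within five deviations of library mean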;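 note: RGS4 expression induced by doxycycline in cells with stable M3 receptor; B-score is computed from the integrated fluorescence ratio over baseline after carbachol; higher B-score means a larger calcium signal and so more RGS4 inhibition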
Target sequence (P49798 whole entry, looked up): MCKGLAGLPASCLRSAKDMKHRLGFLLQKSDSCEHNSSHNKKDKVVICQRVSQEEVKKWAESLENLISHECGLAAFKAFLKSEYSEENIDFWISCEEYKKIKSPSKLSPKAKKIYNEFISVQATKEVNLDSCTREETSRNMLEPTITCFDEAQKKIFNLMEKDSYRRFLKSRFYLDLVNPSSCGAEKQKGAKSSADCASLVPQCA
RGS4 pot: RGS4 potentiation or activation; HEK293 M3R/inducible RGS4, carbachol calcium flux Fluo4; hits give low values; B-score at 10 µM; 310,000 tested, 0.92% active; AID 463111;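 active = B-score of the integrated calcium signal more than 4 SD below the library mean, with starting fluorescence not abnormally high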;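 note: negative B-score means reduced calcium response which marks RGS4 activation or potentiation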
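Reagent: ECmax carbachol challenge; Test system: M3R-expressing HEK293 line, RGS4 induced by doxycycline; Schedule: overnight RGS4 induction, 30 min dye load 37 °C, 20 min compound RT; Detection: calcium dye Fluo4 fluorescence; Read-out: Agonist-evoked peak-minus-minimum fluorescence over baseline, integrated ratio, B score.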
MrgX1 ag: agonists of human MrgX1 receptor; Q96LB2; MrgX1-HEK293 cells, Fluo-4 calcium fluorescence, agonist mode; hits give high values; B-score at 10 µM; 310,000 tested, 0.44% active;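 active = calcium response B-score plate-corrected fluorescence ratio at least 3 library SD, with starting fluorescence B-score inside 5 SD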
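Material: MrgX1-expressing HEK293 cells; input: 15,000 cells per well; doses: test compound given as first of three sequential additions; schedule: overnight plating before 1 h dye loading; technique: Fluo-4 NW calcium-flux fluorescence, kinetic read; evaluation: baseline-normalised fluorescence change ratio, B-scored; control set: plate-wise positive and negative controls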
MrgX1 PAM: human MrgX1 positive allosteric modulation, primary screen; B-score at 10 µM; Q96LB2; AID 588675; MrgX1-HEK293, Fluo-4 calcium flux, FDSS; hits give high values; 310,000 tested, 0.63% active;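 active = plate-corrected calcium response at least 3 library SD above typical, normal starting fluorescence, not activating the receptor alone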;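 note: compound read alongside a low EC10 to EC30 dose of BAM8-22 agonist; peak minus trough fluorescence over baseline measured at the second addition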
RGS4 inh valid: validation of RGS4 inhibitors; shares compounds with RGS4 inh; HEK293 M3R/RGS4, carbachol calcium Fluo-4 fluorescence; carbachol added at its EC20; 0 = buffer wells, 100 = carbachol control; calcium response, % at 10 µM; 1,700 tested, 65% active; AID 492999;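 active = duplicate-averaged calcium response above the buffer-only control mean plus 5 SD of those controls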;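 note: integrated fluorescence ratio F max minus min over baseline F0; higher response in RGS4-induced cells means RGS4 inhibition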
M3R Ca ctr: counter-screen for RGS4 inhibitors: effect in non-induced cells; 1,900 tested, 20% active; shares compounds with RGS4 inh; HEK293 M3R non-induced, carbachol calcium Fluo-4; submaximal (EC20) carbachol stimulus; buffer wells 0%, carbachol control wells 100%; AID 493000; activity (percent), % at 10 µM; call rule not given here;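 note: RGS4 induction absent so cells express M3R without RGS4; higher means more calcium signal and flags a non-specific hit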
M3R basal Ca ctr: second RGS4 inhibitor counter-screen in uninduced cells lacking carbachol; shares compounds with RGS4 inh; HEK293 M3R/RGS4 non-induced, Fluo-4 calcium, no carbachol; normalised: buffer wells 0%, carbachol wells 100%; calcium response (agonist-mode artifact), % at 10 µM; 1,900 tested, 22% active;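 active = duplicate-averaged calcium rise in uninduced cells above buffer wells' mean plus 5 SD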
A number is an active result; – = inactive; · = no result shown.

SMILES	MrgX1 antagonist	RGS4 inh	RGS4 pot	MrgX1 ag	MrgX1 PAM	RGS4 inh valid	M3R Ca ctr	M3R basal Ca ctr
OC(CN1CCCCCC1)CN(c1ccccc1)c1ccccc1 (stereo not given)	–	–	–	–	–	·	·	·
COc1cccc(C(=O)Nc2ccc(S(=O)(=O)Nc3cc(C)nc(C)n3)cc2)c1	–	–	–	–	–	·	·	·
Cn1ccnc1Sc1cc(NCCCO)c([N+](=O)[O-])c2nonc12	–	17.5	–	–	–	49.5%	–	–
CC(=O)N1N=C(c2ccccc2OC(=O)/C=C/c2ccccc2)CC1c1ccccc1 (stereo not given)	–	–	–	–	–	·	·	·
O=C(CCC1CCCCC1)NNC(=O)c1cnccn1	–	8.4	–	–	–	18%	–	–
CN1[C@@H]2CC[C@H]1CC(OC(=O)C(O)c1ccccc1)C2 (stereo not given in full)	–	·	·	–	–	·	·	·
CCS(=O)(=O)C1=NN2C(=N)/C(=C\c3ccc(OS(=O)(=O)c4ccccc4)c(OC)c3)C(=O)N=C2S1	–	–	–	–	–	·	·	·
CNC(=O)c1nnsc1S(=O)c1ccc(Cl)cc1 (stereo not given)	·	7.3	–	·	·	30%	–	14%
CC(NCC(O)COCCC12CC3CC(CC(C3)C1)C2)c1ccccc1 (stereo not given)	–	4.7	–	–	–	–	–	24%
Cc1cc(Br)cc2c1N(C)C(=O)C2(c1ccc(O)cc1)c1ccc(O)cc1	–	27	–	–	–	76%	43%	–
O=C(CCNc1ccc(F)cc1)c1ccco1	–	5.39	–	–	–	11.0%	–	–
COc1ccc(-c2csc(NC(=O)c3c(OC)cccc3OC)n2)cc1	–	5.5	–	–	–	15.5%	30.5%	–
N#Cc1c(Cl)c(Cl)c2nnc(-c3ccc(Br)cc3)n2c1Cl	–	6	–	–	–	8.0%	–	11%
Cc1sc(NC(=O)c2cc(-c3ccccc3)nc3ccccc23)c(C(N)=O)c1C	–	–	–	–	–	·	–	–
Cc1ccccc1NC(=S)Nc1ccc2[nH]c(=O)[nH]c2c1	–	–	–	–	–	·	·	·
CCc1cc(-c2[nH]ncc2-c2ccc([N+](=O)[O-])cc2)c(O)cc1OC	–	12	–	–	26	34%	–	–
CNC(=O)c1[nH]cnc1C(=O)Nc1ccccn1	–	–	–	–	–	–	–	–
COc1ccc(N2CC(NC(=O)c3ccc4ccccc4c3)CC2=O)cc1OC (stereo not given)	–	–	–	–	–	·	·	·
COCc1cc(=O)[nH]c(N2CCN(Cc3ccc4c(c3)OCO4)CC2)n1	–	–	–	–	–	·	·	·
Cn1cnnc1SCC(=O)c1ccc(O)c(O)c1	–	–	–	–	–	·	·	·
COc1ccc(CNC(=O)CCNS(=O)(=O)c2ccc(Cl)cc2)cc1	–	–	–	–	–	·	–	–
Cc1ccc(NC2=C(CC(=O)O)C(c3ccccc3)N(c3ccc(C)cc3)C2=O)cc1 (stereo not given)	–	–	–	–	–	·	·	·
O=C1/C(=C/c2ccc(O)c([N+](=O)[O-])c2)SC(=S)N1Cc1ccccc1	-5.71	7.76	–	–	–	11.0%	37.0%	–
CC1=C(CO)C(=O)OC([C@@H](C)C2CC[C@H]3C4C[C@H]5O[C@]56[C@@H](O)C=CC(=O)[C@]6(C)C4CC[C@]23C)C1 (stereo not given in full)	–	13	–	–	–	32%	–	–
COC(=O)c1ccccc1N(C)S(C)(=O)=O	–	–	–	–	–	·	·	·
CCOC(=O)c1c(-c2ccc(C)o2)csc1NC(=O)CSc1nnc(C)s1	–	–	–	–	–	–	–	–
O=c1[nH]c2ccccc2n2c(=S)[nH]nc12	–	–	–	–	–	·	·	·
Cc1cccc(/C(N)=N/OC(=O)c2ccc(Br)o2)c1	–	5.24	–	–	–	–	–	–
